Measurements: paper PMC3746791 (International Journal of Nanomedicine, 2013)

Tests used:
HepG2 cells = type: cell-based, human; settings: 2 hours, DOX equivalent 30 μg/mL
Summary of the method: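 HepG2 cells in DMEM/10% FBS, 37°C, […], exposed 2 h at 37°C to free or liposomal drug at 30 μg/mL DOX equivalent. Confocal: 7 × 10^4 cells/well on cover glass, 50% confluence, PBS-washed, paraformaldehyde-fixed, Triton-permeabilised, DAPI-stained, ex/em 488/560 nm. Flow: 80% confluence, ex 488/em 575 nm, drug-free cells as reference, n = 3. Competition: 100 mM Gal stock added before liposomes.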

[1] = Pharmacokinetic studies in rats; type: in vivo, Sprague Dawley rats; settings: at 4 hours postinjection, DOX equivalent dose 10 mg/kg
Summary of the method: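 Sprague Dawley rats, 5 per group, given 10 mg/kg DOX equivalent. Jugular blood drawn 10 min to 8 h, plasma spun off immediately. Salicylic acid internal standard added, then perchloric acid precipitation. Supernatant run on C18 HPLC in NH4H2PO4 (0.01 mol/L)-acetonitrile-acetic acid (76:24:0.4) at 1.0 mL/min, 233 nm, 40°C. Two-compartment pharmacokinetic modelling.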

[2] = In vivo biodistribution study; set-up: species or system Kunming mice; settings: mice, intravenous, DOX equivalent 5 mg/kg; heart, spleen, lung, kidney

In the case of `COc1cccc2c1C(=O)c1c(O)c3c(c(O)c1C2=O)C[C@@](O)(C(=O)CO)C[C@@H]3O[C@H]1C[C@H](N)[C@H](O)[C@H](C)O1` [Free DOX, doxorubicin], the “Cellular uptake of DOX (fluorescence)” value (HepG2 cells) is reported as “most intense intracellular fluorescence”, the “Plasma concentration of DOX” value [1] is reported as 180 ng/mL and the “DOX fluorescence in other organs” value [2] is reported as “fluorescence was also observed in the heart, spleen, and kidney”.
